From ChEMBL document CHEMBL5649168, “Discovery of a selective catalytic p300/CBP inhibitor that targets lineage-specific tumours” (Nature, 2017)
Activity calls are given as the source filed them. The rule behind the calls is not given here.

Tests used:
NCI-H838 = assay: Antiproliferative activity against human NCI-H838 cells assessed as inhibition of cell viability incubated for 3 to 5 days by Celltiter-Glo luminescent assay; format: functional, cell-based
[1] = biological target: G protein-coupled receptor kinase 5 (Homo sapiens, UniProt P34947); assay: Inhibition of GRK5 (unknown origin)
[2] = biological target: Ribosomal protein S6 kinase alpha-3 (Homo sapiens, UniProt P51812); assay: Inhibition of Rsk2 (unknown origin)
CHL-1 = assay: Antiproliferative activity against human CHL-1 cells assessed as inhibition of cell viability incubated for 3 to 5 days by Celltiter-Glo luminescent assay; format: functional, cell-based
[3] = biological target: T1, CREB-binding protein/Histone acetyltransferase p300 (Homo sapiens, UniProt Q09472+Q92793); assay: Inhibition of p300/CBP in human 22Rv1 cells assessed as reduction in H3K9Ac level incubated for 24 hrs by Hoechst 33342 staining based high content microscopy analysis; format: cell-based
How it was run: (§1)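 Cells received an 8-point half-log dilution series from 10 µM. They were then fixed in 10% formaldehyde (10 min, RT), permeabilised with 0.1% Triton X-100 and blocked with 1% BSA for 1 h. Primary antibodies were applied overnight at 4 °C, followed by Alexa488 anti-rabbit, Alexa555 anti-mouse and Hoechst 33342 for 1 h. Fifteen fields per well were imaged and average mean intensity taken. EC50 came from a sigmoidal fit.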

[4] = biological target: Mitogen-activated protein kinase 1 (Homo sapiens, UniProt P28482); assay: Inhibition of Erk2 (unknown origin)
HCC1143 = assay: Antiproliferative activity against human HCC1143 cells assessed as inhibition of cell viability incubated for 3 to 5 days by Celltiter-Glo luminescent assay; format: functional, cell-based
EOL1 = assay: Antiproliferative activity against human EOL-1 cells assessed as inhibition of cell viability incubated for 3 to 5 days by Celltiter-Glo luminescent assay; format: functional, cell-based
[5] = biological target: Dual specificity mitogen-activated protein kinase kinase 3 (Homo sapiens, UniProt P46734); assay: Inhibition of MAP2K3 (unknown origin)
[6] = biological target: Vascular endothelial growth factor receptor 2 (Homo sapiens, UniProt P35968); assay: Inhibition of Kdr (unknown origin)
[7] = biological target: T1, CREB-binding protein/Histone acetyltransferase p300; assay: Inhibition of p300/CBP in human 22Rv1 cells assessed as reduction in H3K18Ac level incubated for 3 hrs by Hoechst 33342 staining based high content microscopy analysis; format: cell-based; how it was run: as §1
G-361 = assay: Antiproliferative activity against human G361 cells assessed as inhibition of cell viability incubated for 3 to 5 days by Celltiter-Glo luminescent assay; format: functional, cell-based
SK-MEL-1 = assay: Antiproliferative activity against human SK-MEL-1 cells assessed as inhibition of cell viability incubated for 3 to 5 days by Celltiter-Glo luminescent assay; format: functional, cell-based
[8] = biological target: Dual specificity mitogen-activated protein kinase kinase 1 (Homo sapiens, UniProt Q02750); assay: Inhibition of MEK1 (unknown origin)
[9] = Half life in CB17 SCID mouse xenografted with LuCaP-77 CR cell at 50 mg/kg, ip administered for 7 days; format: ADME, organism-based; conditions: in vivo, time 7 day
HT-144 = assay: Antiproliferative activity against human HT-144 cells assessed as inhibition of cell viability incubated for 3 to 5 days by Celltiter-Glo luminescent assay; format: functional, cell-based
[10] = Inhibition of CDK7/Cyclin H (unknown origin); set-up: species or system Homo sapiens
[11] = biological target: Bromodomain-containing protein 4 (Homo sapiens, UniProt O60885); assay: Inhibition of BRD4 (unknown origin)
Aurora kinase B = Aurora kinase B (Homo sapiens, UniProt Q96GD4); assay: Inhibition of Aurora1 (unknown origin)
[12] = biological target: Tyrosine-protein kinase SYK (Homo sapiens, UniProt P43405); assay: Inhibition of Syk (unknown origin)
NCI-H1417 = assay: Antiproliferative activity against human NCI-H1417 cells assessed as inhibition of cell viability incubated for 3 to 5 days by Celltiter-Glo luminescent assay; format: functional, cell-based
LuCaP-77 CR cell = conditions: Homo sapiens, dose 100.0 mg/kg, time 7.0 day
NCI-H1693 = assay: Antiproliferative activity against human NCI-H1693 cells assessed as inhibition of cell viability incubated for 3 to 5 days by Celltiter-Glo luminescent assay; format: functional, cell-based
[13] = Inhibition of CDK8/Cyclin C (unknown origin); set-up: species or system Homo sapiens
MAO-B = MAO-B (Homo sapiens, UniProt P27338); assay: Inhibition of human recombinant MAO-B at 10 uM by radioligand binding assay relative to control
THP-1 = assay: Antiproliferative activity against human THP-1 cells assessed as inhibition of cell viability incubated for 3 to 5 days by Celltiter-Glo luminescent assay; format: functional, cell-based
Ramos = assay: Antiproliferative activity against human Ramos cells assessed as inhibition of cell viability incubated for 3 to 5 days by Celltiter-Glo luminescent assay; format: functional, cell-based
DB = assay: Antiproliferative activity against human DB cells assessed as inhibition of cell viability incubated for 3 to 5 days by Celltiter-Glo luminescent assay; format: functional, cell-based
Jurkat = assay: Antiproliferative activity against human Jurkat cells assessed as inhibition of cell viability incubated for 3 to 5 days by Celltiter-Glo luminescent assay; format: functional, cell-based
SKM-1 = assay: Antiproliferative activity against human SKM-1 cells assessed as inhibition of cell viability incubated for 3 to 5 days by Celltiter-Glo luminescent assay; format: functional, cell-based
[14] = biological target: T1, CREB-binding protein/Histone acetyltransferase p300; assay: Inhibition of p300/CBP in human 22Rv1 cells assessed as reduction in H3K9Ac level incubated for 3 hrs by Hoechst 33342 staining based high content microscopy analysis; format: cell-based; how it was run: as §1
CREB-binding protein = CREB-binding protein (Homo sapiens, UniProt Q92793); assay: Inhibition of CBP in human 22Rv1 cells at 3 uM incubated for 24 hrs by Western blotting analysis; format: cell-based

T1 sequence (Q09472 whole entry, looked up): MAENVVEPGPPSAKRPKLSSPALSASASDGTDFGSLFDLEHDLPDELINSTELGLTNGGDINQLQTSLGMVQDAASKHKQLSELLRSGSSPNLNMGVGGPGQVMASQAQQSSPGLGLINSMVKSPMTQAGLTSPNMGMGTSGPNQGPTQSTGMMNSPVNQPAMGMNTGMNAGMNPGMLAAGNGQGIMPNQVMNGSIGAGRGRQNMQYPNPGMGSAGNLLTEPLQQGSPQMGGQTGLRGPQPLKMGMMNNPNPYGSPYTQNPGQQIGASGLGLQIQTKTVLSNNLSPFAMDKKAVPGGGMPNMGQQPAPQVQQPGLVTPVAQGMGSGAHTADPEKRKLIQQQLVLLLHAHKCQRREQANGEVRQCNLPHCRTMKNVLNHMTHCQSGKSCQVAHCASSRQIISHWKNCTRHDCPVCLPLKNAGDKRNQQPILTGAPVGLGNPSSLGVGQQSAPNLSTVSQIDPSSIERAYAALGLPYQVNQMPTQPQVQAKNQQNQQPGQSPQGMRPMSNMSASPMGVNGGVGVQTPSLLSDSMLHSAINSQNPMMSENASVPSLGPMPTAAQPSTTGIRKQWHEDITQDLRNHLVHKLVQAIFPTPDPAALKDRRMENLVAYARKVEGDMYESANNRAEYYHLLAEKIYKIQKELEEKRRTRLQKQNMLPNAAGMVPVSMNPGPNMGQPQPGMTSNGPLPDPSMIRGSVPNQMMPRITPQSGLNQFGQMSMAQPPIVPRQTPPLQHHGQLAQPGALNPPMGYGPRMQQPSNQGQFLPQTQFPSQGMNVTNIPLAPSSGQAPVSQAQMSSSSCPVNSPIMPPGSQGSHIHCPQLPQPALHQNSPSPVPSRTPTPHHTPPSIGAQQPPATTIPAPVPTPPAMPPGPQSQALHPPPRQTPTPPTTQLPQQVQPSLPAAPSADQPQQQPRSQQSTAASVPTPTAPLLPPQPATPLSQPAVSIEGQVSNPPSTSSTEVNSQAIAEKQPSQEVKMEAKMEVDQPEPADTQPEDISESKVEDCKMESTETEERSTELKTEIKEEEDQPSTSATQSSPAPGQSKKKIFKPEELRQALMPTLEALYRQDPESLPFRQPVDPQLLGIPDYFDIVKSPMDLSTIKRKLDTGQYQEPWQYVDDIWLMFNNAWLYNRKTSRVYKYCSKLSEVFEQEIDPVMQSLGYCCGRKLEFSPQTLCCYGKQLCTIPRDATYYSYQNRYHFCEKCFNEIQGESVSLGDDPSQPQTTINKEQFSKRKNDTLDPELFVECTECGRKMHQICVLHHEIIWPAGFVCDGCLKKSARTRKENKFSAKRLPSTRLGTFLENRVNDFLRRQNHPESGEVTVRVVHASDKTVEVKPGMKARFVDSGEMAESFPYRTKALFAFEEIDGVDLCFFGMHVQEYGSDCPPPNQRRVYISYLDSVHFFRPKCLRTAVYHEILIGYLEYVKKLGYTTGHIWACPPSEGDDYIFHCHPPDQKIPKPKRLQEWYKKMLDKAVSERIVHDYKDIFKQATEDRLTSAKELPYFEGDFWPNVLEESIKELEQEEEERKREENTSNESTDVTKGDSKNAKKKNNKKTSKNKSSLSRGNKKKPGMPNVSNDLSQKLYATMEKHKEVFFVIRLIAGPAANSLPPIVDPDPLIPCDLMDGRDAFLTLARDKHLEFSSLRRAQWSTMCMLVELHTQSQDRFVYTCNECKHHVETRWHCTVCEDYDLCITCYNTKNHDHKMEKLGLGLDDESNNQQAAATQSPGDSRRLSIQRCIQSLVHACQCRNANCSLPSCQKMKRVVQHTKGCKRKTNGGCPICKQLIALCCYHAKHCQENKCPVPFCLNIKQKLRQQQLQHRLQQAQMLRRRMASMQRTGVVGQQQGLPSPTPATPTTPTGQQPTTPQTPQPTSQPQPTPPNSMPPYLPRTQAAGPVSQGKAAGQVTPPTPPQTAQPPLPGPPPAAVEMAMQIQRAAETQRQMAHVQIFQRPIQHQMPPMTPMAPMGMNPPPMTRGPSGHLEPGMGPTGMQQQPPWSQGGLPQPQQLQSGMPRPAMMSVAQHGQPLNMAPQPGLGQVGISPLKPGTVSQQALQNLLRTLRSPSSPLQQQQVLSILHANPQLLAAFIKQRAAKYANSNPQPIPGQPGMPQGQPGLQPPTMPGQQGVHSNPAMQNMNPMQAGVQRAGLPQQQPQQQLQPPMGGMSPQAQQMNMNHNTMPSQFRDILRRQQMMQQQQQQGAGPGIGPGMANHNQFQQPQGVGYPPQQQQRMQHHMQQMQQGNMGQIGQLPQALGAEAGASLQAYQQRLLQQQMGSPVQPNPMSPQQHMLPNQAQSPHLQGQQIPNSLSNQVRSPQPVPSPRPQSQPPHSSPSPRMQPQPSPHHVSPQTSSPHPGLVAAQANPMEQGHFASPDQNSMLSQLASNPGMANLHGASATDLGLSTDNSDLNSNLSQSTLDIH
T1 sequence (Q92793 whole entry, looked up): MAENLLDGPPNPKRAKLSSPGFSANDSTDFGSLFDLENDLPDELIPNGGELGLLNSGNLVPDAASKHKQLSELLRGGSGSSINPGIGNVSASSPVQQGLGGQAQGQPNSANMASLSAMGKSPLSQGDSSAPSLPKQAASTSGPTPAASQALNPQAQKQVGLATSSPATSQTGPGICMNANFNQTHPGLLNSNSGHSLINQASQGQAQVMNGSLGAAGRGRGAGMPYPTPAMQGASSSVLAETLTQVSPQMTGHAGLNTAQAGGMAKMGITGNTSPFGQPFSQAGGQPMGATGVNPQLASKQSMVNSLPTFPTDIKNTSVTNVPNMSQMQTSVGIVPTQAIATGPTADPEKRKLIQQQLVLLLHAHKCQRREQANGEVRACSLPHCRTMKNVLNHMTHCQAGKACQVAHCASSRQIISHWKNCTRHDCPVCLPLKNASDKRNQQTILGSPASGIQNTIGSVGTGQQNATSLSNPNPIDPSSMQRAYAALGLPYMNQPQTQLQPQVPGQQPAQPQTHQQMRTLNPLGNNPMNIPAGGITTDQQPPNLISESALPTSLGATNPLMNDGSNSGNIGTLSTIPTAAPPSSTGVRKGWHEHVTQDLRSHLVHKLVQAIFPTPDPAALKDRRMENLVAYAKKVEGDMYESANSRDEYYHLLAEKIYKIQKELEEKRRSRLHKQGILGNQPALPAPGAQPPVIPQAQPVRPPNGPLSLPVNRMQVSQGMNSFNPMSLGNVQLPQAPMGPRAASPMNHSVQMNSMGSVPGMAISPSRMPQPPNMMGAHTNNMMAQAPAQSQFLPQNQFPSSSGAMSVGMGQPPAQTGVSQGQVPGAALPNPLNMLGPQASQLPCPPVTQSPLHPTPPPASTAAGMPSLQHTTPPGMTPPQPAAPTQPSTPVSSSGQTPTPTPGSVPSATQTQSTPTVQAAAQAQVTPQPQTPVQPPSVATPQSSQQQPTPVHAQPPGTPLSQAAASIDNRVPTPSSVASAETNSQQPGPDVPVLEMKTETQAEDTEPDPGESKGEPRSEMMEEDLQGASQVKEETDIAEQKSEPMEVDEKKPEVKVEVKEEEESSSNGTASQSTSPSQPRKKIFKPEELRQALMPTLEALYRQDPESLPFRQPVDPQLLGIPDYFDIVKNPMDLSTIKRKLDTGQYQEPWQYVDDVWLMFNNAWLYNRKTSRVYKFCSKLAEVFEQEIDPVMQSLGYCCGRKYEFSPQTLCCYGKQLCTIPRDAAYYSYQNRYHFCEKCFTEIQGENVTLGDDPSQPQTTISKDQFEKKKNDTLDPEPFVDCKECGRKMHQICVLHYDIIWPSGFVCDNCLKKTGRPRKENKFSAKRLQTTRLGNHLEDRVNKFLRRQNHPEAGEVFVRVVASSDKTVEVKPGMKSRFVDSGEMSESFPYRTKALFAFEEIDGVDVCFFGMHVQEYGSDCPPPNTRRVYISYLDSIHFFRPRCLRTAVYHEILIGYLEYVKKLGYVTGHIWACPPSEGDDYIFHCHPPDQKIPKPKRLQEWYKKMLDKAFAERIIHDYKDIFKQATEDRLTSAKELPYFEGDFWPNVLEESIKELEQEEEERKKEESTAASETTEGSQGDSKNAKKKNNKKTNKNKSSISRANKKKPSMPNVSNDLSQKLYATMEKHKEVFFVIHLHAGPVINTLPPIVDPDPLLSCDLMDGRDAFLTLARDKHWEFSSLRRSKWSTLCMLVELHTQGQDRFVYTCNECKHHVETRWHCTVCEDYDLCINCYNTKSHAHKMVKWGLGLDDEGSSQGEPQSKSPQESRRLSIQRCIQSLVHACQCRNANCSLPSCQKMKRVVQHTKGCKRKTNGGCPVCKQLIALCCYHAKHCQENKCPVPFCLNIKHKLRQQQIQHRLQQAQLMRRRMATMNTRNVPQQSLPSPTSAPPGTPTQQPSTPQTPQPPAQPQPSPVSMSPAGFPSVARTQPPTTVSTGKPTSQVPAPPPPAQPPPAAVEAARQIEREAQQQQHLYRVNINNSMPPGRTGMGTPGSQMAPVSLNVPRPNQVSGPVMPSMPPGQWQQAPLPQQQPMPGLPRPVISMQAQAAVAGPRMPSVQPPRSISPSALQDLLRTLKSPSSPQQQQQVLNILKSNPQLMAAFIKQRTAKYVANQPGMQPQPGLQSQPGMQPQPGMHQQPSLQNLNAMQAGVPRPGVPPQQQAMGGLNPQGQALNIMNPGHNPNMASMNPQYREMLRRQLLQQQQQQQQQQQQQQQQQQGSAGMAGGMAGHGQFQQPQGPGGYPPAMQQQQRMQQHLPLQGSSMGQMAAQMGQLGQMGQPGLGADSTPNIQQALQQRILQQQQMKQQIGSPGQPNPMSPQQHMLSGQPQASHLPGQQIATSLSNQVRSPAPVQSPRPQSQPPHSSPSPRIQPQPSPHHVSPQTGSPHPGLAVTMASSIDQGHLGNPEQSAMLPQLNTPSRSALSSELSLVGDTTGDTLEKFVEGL

Question: With `CNC(=O)Nc1ccc2c(c1)CC[C@@]21OC(=O)N(CC(=O)N(Cc2ccc(F)cc2)[C@@H](C)C(F)(F)F)C1=O` [A-485] as the molecule, how does the EC50 (NCI-H838) read?
Answer: 6.99 µM

Question: And the IC50 [1]?
Answer: > 10 µM

Question: And the IC50 [2]?
Answer: > 10 µM

Question: What about the EC50 (CHL-1) of the same molecule?
Answer: 0.37 µM

Question: What about the INH [3] of the same molecule?
Answer: > 10 µM

Question: And the IC50 [4]?
Answer: > 10 µM

Question: And the EC50 (HCC1143)?
Answer: > 10 µM

Question: And the EC50 (EOL1)?
Answer: > 10 µM

Question: And the IC50 [5]?
Answer: > 10 µM

Question: What about the IC50 [6] of the same molecule?
Answer: > 10 µM

Question: What about the INH [7] of the same molecule?
Answer: 1.14 µM

Question: And the EC50 (G-361)?
Answer: 3.77 µM

Question: And the EC50 (SK-MEL-1)?
Answer: 0.57 µM

Question: And the IC50 [8]?
Answer: > 10 µM

Question: What about the half-life [9] of the same molecule?
Answer: 1.9 h

Question: What about the EC50 (HT-144) of the same molecule?
Answer: 3.08 µM

Question: And the IC50 [10]?
Answer: > 10 µM

Question: And the IC50 [11]?
Answer: > 10 µM

Question: And the IC50 (Aurora kinase B)?
Answer: > 10 µM

Question: What about the IC50 [12] of the same molecule?
Answer: > 10 µM

Question: What about the EC50 (NCI-H1417) of the same molecule?
Answer: > 10 µM

Question: And the inhibition (LuCaP-77 CR cell)?
Answer: Active

Question: What about the EC50 (NCI-H1693) of the same molecule?
Answer: 2.37 µM

Question: And the IC50 [13]?
Answer: > 10 µM

Question: And the inhibition at 10 µM (MAO-B)?
Answer: -20%

Question: What about the EC50 (THP-1) of the same molecule?
Answer: 3.51 µM

Question: What about the EC50 (Ramos) of the same molecule?
Answer: 0.93 µM

Question: And the EC50 (DB)?
Answer: 0.77 µM

Question: And the EC50 (Jurkat)?
Answer: 4.03 µM

Question: What about the EC50 (SKM-1) of the same molecule?
Answer: 1.34 µM

Question: What about the INH [14] of the same molecule?
Answer: > 10 µM

Question: And the inhibition (CREB-binding protein)?
Answer: inactive
